ChEMBL document CHEMBL4261538, “Synthesis and molecular docking studies of xanthone attached amino acids as potential antimicrobial and anti-inflammatory agents” (Medchemcomm, 2017)
In brackets after ≈: the same amount, converted by molar mass.

Legend:
Staphylococcus aureus [1] = test: Antibacterial activity against Staphylococcus aureus at 75 ug/ml incubated for 24 hrs by agar well diffusion method; assay type: functional; conditions: read-out: DIZ
In short: (§1)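 Bacteria grown in nutrient broth at 37 °C for 24 h, then subcultured at room temperature. Compounds dissolved in DMSO at 5 mg mL⁻¹ and 5–20 µL added to 6 mm wells, giving 25, 50, 75, 100 µg per well. Gentamicin was the positive control and DMSO the negative control. Plates held at 37 °C for 24 h, then inhibition zone diameter (mm) measured. Values are means of three determinations.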

Klebsiella pneumoniae [2] = test: Antibacterial activity against Klebsiella pneumoniae at 25 ug/ml incubated for 24 hrs by agar well diffusion method; assay type: functional; conditions: read-out: DIZ; in short: as §1
Candida albicans [3] = test: Antifungal activity against Candida albicans at 25 ug/ml incubated for 48 hrs by agar well diffusion method; assay type: functional; conditions: read-out: DIZ
In short: (§2)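 Compounds dissolved in DMSO at 5 mg mL⁻¹ and 5–20 µL added to 6 mm wells, giving 25, 50, 75, 100 µg per well. Bavistin was the positive control and DMSO the negative control. Plates incubated at 28 °C for 48 h, then inhibition zone diameter (mm) measured. Values are means of three determinations.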

Klebsiella pneumoniae [4] = test: Antibacterial activity against Klebsiella pneumoniae at 50 ug/ml incubated for 24 hrs by agar well diffusion method; assay type: functional; conditions: read-out: DIZ; in short: as §1
Fusarium oxysporum [5] = test: Antifungal activity against Fusarium oxysporum at 25 ug/ml incubated for 48 hrs by agar well diffusion method; assay type: functional; conditions: read-out: DIZ; in short: as §2
Bacillus subtilis [6] = test: Antibacterial activity against Bacillus subtilis at 100 ug/ml incubated for 24 hrs by agar well diffusion method; assay type: functional; conditions: read-out: DIZ; in short: as §1
Candida albicans [7] = test: Antifungal activity against Candida albicans at 75 ug/ml incubated for 48 hrs by agar well diffusion method; assay type: functional; conditions: read-out: DIZ; in short: as §2
Candida albicans [8] = test: Antifungal activity against Candida albicans at 100 ug/ml incubated for 48 hrs by agar well diffusion method; assay type: functional; conditions: read-out: DIZ; in short: as §2
Bacillus subtilis [9] = test: Antibacterial activity against Bacillus subtilis at 75 ug/ml incubated for 24 hrs by agar well diffusion method; assay type: functional; conditions: read-out: DIZ; in short: as §1
Staphylococcus aureus [10] = test: Antibacterial activity against Staphylococcus aureus at 25 ug/ml incubated for 24 hrs by agar well diffusion method; assay type: functional; conditions: read-out: DIZ; in short: as §1
Bacillus subtilis [11] = test: Antibacterial activity against Bacillus subtilis at 25 ug/ml incubated for 24 hrs by agar well diffusion method; assay type: functional; conditions: read-out: DIZ; in short: as §1
Aspergillus niger [12] = test: Antifungal activity against Aspergillus niger at 50 ug/ml incubated for 48 hrs by agar well diffusion method; assay type: functional; conditions: read-out: DIZ; in short: as §2
Escherichia coli [13] = test: Antibacterial activity against Escherichia coli at 25 ug/ml incubated for 24 hrs by agar well diffusion method; assay type: functional; conditions: read-out: DIZ; in short: as §1
Fusarium oxysporum [14] = test: Antifungal activity against Fusarium oxysporum at 75 ug/ml incubated for 48 hrs by agar well diffusion method; assay type: functional; conditions: read-out: DIZ; in short: as §2
Escherichia coli [15] = test: Antibacterial activity against Escherichia coli at 50 ug/ml incubated for 24 hrs by agar well diffusion method; assay type: functional; conditions: read-out: DIZ; in short: as §1
Aspergillus niger [16] = test: Antifungal activity against Aspergillus niger at 100 ug/ml incubated for 48 hrs by agar well diffusion method; assay type: functional; conditions: read-out: DIZ; in short: as §2
Klebsiella pneumoniae [17] = test: Antibacterial activity against Klebsiella pneumoniae at 75 ug/ml incubated for 24 hrs by agar well diffusion method; assay type: functional; conditions: read-out: DIZ; in short: as §1
Staphylococcus aureus [18] = test: Antibacterial activity against Staphylococcus aureus at 50 ug/ml incubated for 24 hrs by agar well diffusion method; assay type: functional; conditions: read-out: DIZ; in short: as §1
Klebsiella pneumoniae [19] = test: Antibacterial activity against Klebsiella pneumoniae at 100 ug/ml incubated for 24 hrs by agar well diffusion method; assay type: functional; conditions: read-out: DIZ; in short: as §1
Bacillus subtilis [20] = test: Antibacterial activity against Bacillus subtilis at 50 ug/ml incubated for 24 hrs by agar well diffusion method; assay type: functional; conditions: read-out: DIZ; in short: as §1
Fusarium oxysporum [21] = test: Antifungal activity against Fusarium oxysporum at 50 ug/ml incubated for 48 hrs by agar well diffusion method; assay type: functional; conditions: read-out: DIZ; in short: as §2
Fusarium oxysporum [22] = test: Antifungal activity against Fusarium oxysporum at 100 ug/ml incubated for 48 hrs by agar well diffusion method; assay type: functional; conditions: read-out: DIZ; in short: as §2
Escherichia coli [23] = test: Antibacterial activity against Escherichia coli at 75 ug/ml incubated for 24 hrs by agar well diffusion method; assay type: functional; conditions: read-out: DIZ; in short: as §1
Staphylococcus aureus [24] = test: Antibacterial activity against Staphylococcus aureus at 100 ug/ml incubated for 24 hrs by agar well diffusion method; assay type: functional; conditions: read-out: DIZ; in short: as §1
Aspergillus niger [25] = test: Antifungal activity against Aspergillus niger at 75 ug/ml incubated for 48 hrs by agar well diffusion method; assay type: functional; conditions: read-out: DIZ; in short: as §2
Erythrocyte = test: Anti-inflammatory activity in human RBC assessed as inhibition of hypotonic solution-induced hemolysis after 10 mins by spectrophotometric method; assay type: functional, cell-based
In short: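 Human blood (heparinized) washed with 0.9% saline, packed cells made into a 40% v/v stock in isotonic phosphate buffer (154 mM NaCl, 10 mM sodium phosphate, pH 7.4). Stock RBC mixed with hypotonic buffer (50 mM NaCl, 10 mM phosphate, pH 7.4) plus sample at 20–100 µg mL⁻¹.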

Aspergillus niger [26] = test: Antifungal activity against Aspergillus niger at 25 ug/ml incubated for 48 hrs by agar well diffusion method; assay type: functional; conditions: read-out: DIZ; in short: as §2
Candida albicans [27] = test: Antifungal activity against Candida albicans at 50 ug/ml incubated for 48 hrs by agar well diffusion method; assay type: functional; conditions: read-out: DIZ; in short: as §2
Escherichia coli [28] = test: Antibacterial activity against Escherichia coli at 100 ug/ml incubated for 24 hrs by agar well diffusion method; assay type: functional; conditions: read-out: DIZ; in short: as §1
Fusarium oxysporum [29] = test: Antifungal activity against Fusarium oxysporum incubated for 48 to 72 hrs by microdilution method; assay type: functional
In short: (§3)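 Sabouraud agar plates inoculated with fungal suspension at 10⁵ CFU mL⁻¹ plus serially diluted compounds and bavistin reference, both in DMSO. Incubated at 25 °C for 48–72 h. MIC is the lowest concentration completely inhibiting growth. Values are means of three determinations.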

Candida albicans [30] = test: Antifungal activity against Candida albicans incubated for 48 to 72 hrs by microdilution method; assay type: functional; in short: as §3
Aspergillus niger [31] = test: Antifungal activity against Aspergillus niger incubated for 48 to 72 hrs by microdilution method; assay type: functional; in short: as §3

Structure (SMILES) | zone of inhibition at 75 µg/mL (Staphylococcus aureus [1]) | zone of inhibition at 25 µg/mL (Klebsiella pneumoniae [2]) | zone of inhibition at 25 µg/mL (Candida albicans [3]) | zone of inhibition at 50 µg/mL (Klebsiella pneumoniae [4]) | zone of inhibition at 25 µg/mL (Fusarium oxysporum [5]) | zone of inhibition at 100 µg/mL (Bacillus subtilis [6]) | zone of inhibition at 75 µg/mL (Candida albicans [7]) | zone of inhibition at 100 µg/mL (Candida albicans [8]) | zone of inhibition at 75 µg/mL (Bacillus subtilis [9]) | zone of inhibition at 25 µg/mL (Staphylococcus aureus [10]) | zone of inhibition at 25 µg/mL (Bacillus subtilis [11]) | zone of inhibition at 50 µg/mL (Aspergillus niger [12]) | zone of inhibition at 25 µg/mL (Escherichia coli [13]) | zone of inhibition at 75 µg/mL (Fusarium oxysporum [14]) | zone of inhibition at 100 µg/mL (Aspergillus niger [16]) | zone of inhibition at 50 µg/mL (Fusarium oxysporum [21]) | zone of inhibition at 100 µg/mL (Fusarium oxysporum [22]) | zone of inhibition at 75 µg/mL (Aspergillus niger [25]) | zone of inhibition at 25 µg/mL (Aspergillus niger [26]) | zone of inhibition at 50 µg/mL (Candida albicans [27]) | also measured
CC(C)[C@H](N)C(=O)Oc1ccc2c(=O)c3ccccc3oc2c1.Cl | 21 mm | 16 mm | 8 mm | 12 mm | 10 mm | 24 mm | 16 mm | 19 mm | 20 mm | 14 mm | 10 mm | 12 mm | 11 mm | 19 mm | 21 mm | 15 mm | 21 mm | 17 mm | 9 mm | 11 mm | zone of inhibition at 50 µg/mL (Escherichia coli [15]): 15 mm; zone of inhibition at 75 µg/mL (Klebsiella pneumoniae [17]): 21 mm; zone of inhibition at 50 µg/mL (Staphylococcus aureus [18]): 17 mm; zone of inhibition at 100 µg/mL (Klebsiella pneumoniae [19]): 27 mm; zone of inhibition at 50 µg/mL (Bacillus subtilis [20]): 15 mm; zone of inhibition at 75 µg/mL (Escherichia coli [23]): 19 mm; zone of inhibition at 100 µg/mL (Staphylococcus aureus [24]): 24 mm; IC50 (Erythrocyte): 82 µg/mL; zone of inhibition at 100 µg/mL (Escherichia coli [28]): 23 mm
C[C@H](NC(=O)OC(C)(C)C)C(=O)Oc1ccc2c(=O)c3ccccc3oc2c1 | 14 mm | 6 mm | 7 mm | 13 mm | 6 mm | 22 mm | 15 mm | 17 mm | 19 mm | 6 mm | 8 mm | 12 mm | 17 mm | 14 mm | 18 mm | 10 mm | 18 mm | 15 mm | 8 mm | 12 mm | zone of inhibition at 50 µg/mL (Escherichia coli [15]): 14 mm; zone of inhibition at 75 µg/mL (Klebsiella pneumoniae [17]): 19 mm; zone of inhibition at 50 µg/mL (Staphylococcus aureus [18]): 10 mm; zone of inhibition at 100 µg/mL (Klebsiella pneumoniae [19]): 22 mm; zone of inhibition at 50 µg/mL (Bacillus subtilis [20]): 14 mm; zone of inhibition at 75 µg/mL (Escherichia coli [23]): 20 mm; zone of inhibition at 100 µg/mL (Staphylococcus aureus [24]): 19 mm; IC50 (Erythrocyte): 70 µg/mL (≈ 183 µM); zone of inhibition at 100 µg/mL (Escherichia coli [28]): 23 mm
COC(=O)Nc1nc2ccccc2[nH]1 [CARBENDAZIM] |  |  | 19 mm |  | 22 mm |  | 29 mm | 32 mm |  |  |  | 27 mm |  | 33 mm | 36 mm | 27 mm | 36 mm | 33 mm | 20 mm | 24 mm | MIC (Fusarium oxysporum [29]): 27 µg/mL (≈ 141 µM); MIC (Candida albicans [30]): 28 µg/mL (≈ 146 µM); MIC (Aspergillus niger [31]): 27 µg/mL (≈ 141 µM)
CSCC[C@H](NC(=O)OC(C)(C)C)C(=O)Oc1ccc2c(=O)c3ccccc3oc2c1 | 22 mm | 16 mm | 11 mm | 22 mm | 8 mm | 29 mm | 19 mm | 21 mm | 24 mm | 15 mm | 13 mm | 15 mm | 16 mm | 17 mm | 22 mm | 14 mm | 23 mm | 18 mm | 12 mm | 16 mm | zone of inhibition at 50 µg/mL (Escherichia coli [15]): 19 mm; zone of inhibition at 75 µg/mL (Klebsiella pneumoniae [17]): 26 mm; zone of inhibition at 50 µg/mL (Staphylococcus aureus [18]): 17 mm; zone of inhibition at 100 µg/mL (Klebsiella pneumoniae [19]): 31 mm; zone of inhibition at 50 µg/mL (Bacillus subtilis [20]): 18 mm; zone of inhibition at 75 µg/mL (Escherichia coli [23]): 25 mm; zone of inhibition at 100 µg/mL (Staphylococcus aureus [24]): 27 mm; IC50 (Erythrocyte): 36 µg/mL (≈ 81.2 µM); zone of inhibition at 100 µg/mL (Escherichia coli [28]): 30 mm
